Measurements published in ChEMBL document CHEMBL1671840, “Design, Synthesis, and Preclinical Characterization of the Selective Androgen Receptor Modulator (SARM) RAD140” (ACS Med Chem Lett, 2011).
Activity calls are given as the source filed them. The rule behind the calls is not given here.

How the values were obtained:
[1] = Oral bioavailability in rat; assay type: ADME, organism-based; conditions: in vivo
[2] = Half life in rat microsomes; assay type: ADME, Microsome
[3] = Half life in monkey microsomes; assay type: ADME, Macaca mulatta, Microsome; conditions: rhesus monkey
[4] = Half life in human microsomes; assay type: ADME, Microsome
[5] = Oral bioavailability in monkey; assay type: ADME, organism-based, Macaca mulatta; conditions: rhesus monkey, in vivo
Androgen receptor = target: T1, Androgen receptor (Homo sapiens, UniProt P10275); assay: Displacement of fluorescent-tagged R1881 from androgen receptor after 4 hrs by fluorometric assay
T1 sequence (P10275 whole entry): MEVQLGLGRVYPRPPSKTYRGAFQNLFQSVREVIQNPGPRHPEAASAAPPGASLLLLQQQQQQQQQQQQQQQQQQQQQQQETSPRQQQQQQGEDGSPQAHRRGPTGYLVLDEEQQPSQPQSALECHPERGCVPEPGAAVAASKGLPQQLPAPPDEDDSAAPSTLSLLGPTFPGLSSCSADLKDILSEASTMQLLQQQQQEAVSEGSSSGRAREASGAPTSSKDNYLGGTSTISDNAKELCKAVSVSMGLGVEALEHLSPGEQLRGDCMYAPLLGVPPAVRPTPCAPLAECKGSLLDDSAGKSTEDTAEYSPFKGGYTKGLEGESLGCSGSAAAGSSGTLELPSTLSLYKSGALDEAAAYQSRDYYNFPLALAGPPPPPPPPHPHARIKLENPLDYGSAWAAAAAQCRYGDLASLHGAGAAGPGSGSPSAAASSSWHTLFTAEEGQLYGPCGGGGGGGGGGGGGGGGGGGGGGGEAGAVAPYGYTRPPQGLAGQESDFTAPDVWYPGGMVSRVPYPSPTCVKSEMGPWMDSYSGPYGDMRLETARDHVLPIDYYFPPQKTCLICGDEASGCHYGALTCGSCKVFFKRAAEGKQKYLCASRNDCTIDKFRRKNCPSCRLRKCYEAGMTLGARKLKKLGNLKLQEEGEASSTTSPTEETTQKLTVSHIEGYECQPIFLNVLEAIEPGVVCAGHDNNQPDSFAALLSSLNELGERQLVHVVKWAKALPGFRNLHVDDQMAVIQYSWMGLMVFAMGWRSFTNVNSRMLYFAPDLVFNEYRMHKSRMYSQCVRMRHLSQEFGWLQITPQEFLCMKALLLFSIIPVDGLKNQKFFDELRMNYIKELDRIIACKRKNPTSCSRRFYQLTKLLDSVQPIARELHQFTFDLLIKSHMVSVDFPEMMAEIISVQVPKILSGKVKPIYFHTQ

Progesterone receptor = target: T2, Progesterone receptor (Homo sapiens, UniProt P06401); assay: Binding affinity to progesterone receptor
T2 sequence (P06401 whole entry): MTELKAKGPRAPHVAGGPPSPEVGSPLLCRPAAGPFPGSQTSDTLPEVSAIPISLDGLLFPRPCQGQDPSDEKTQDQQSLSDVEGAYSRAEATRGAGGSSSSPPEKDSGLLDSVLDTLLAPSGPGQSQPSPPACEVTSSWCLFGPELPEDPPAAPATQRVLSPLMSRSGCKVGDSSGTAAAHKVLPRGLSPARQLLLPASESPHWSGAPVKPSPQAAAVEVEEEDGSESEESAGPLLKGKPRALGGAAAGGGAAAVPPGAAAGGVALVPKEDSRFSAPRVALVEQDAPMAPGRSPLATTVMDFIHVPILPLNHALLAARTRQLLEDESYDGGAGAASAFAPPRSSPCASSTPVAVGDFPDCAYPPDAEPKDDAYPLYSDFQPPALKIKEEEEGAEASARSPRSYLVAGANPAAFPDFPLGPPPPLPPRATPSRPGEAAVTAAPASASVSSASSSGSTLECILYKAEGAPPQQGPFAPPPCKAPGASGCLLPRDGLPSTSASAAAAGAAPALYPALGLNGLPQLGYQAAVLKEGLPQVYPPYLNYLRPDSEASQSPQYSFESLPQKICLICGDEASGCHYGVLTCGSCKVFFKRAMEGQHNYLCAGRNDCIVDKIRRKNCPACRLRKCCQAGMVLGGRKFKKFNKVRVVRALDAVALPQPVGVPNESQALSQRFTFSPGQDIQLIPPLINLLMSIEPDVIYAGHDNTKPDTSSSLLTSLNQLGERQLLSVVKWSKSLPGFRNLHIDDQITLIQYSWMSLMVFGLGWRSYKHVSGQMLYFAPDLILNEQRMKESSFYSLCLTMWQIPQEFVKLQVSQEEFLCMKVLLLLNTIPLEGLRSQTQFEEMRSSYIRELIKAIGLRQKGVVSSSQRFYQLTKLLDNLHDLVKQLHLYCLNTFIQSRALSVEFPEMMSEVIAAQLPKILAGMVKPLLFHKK

Rattus norvegicus [6] = assay: Androgenic activity in young intact rat assessed as increase of prostate weight at 30 mg/kg, po qd for 11 days; assay type: functional, organism-based; parameters: dose 30 mg/kg; conditions: Prostate gland
Rattus norvegicus [7] = assay: Androgenic activity in young intact rat assessed as increase of levator ani bulbocavernosus muscle weight at 0.1 mg/kg, po qd for 11 days; assay type: functional, organism-based; parameters: dose 0.1 mg/kg; conditions: Muscle tissue
Rattus norvegicus [8] = assay: Androgenic activity in castrated immature rat assessed as increase of levator ani bulbocavernosus muscle weight at 0.03 mg/kg, po qd for 11 days; assay type: functional, organism-based; parameters: dose 0.03 mg/kg; conditions: Muscle tissue
Rattus norvegicus [9] = assay: Androgenic activity in castrated immature rat assessed as increase of levator ani bulbocavernosus muscle weight at 0.3 mg/kg, po qd for 11 days; assay type: functional, organism-based; parameters: dose 0.3 mg/kg; conditions: Muscle tissue
Rattus norvegicus [10] = assay: Androgenic activity in young intact rat assessed as increase of levator ani bulbocavernosus muscle weight at 0.3 mg/kg, po qd for 11 days; assay type: functional, organism-based; parameters: dose 0.3 mg/kg; conditions: Muscle tissue
Rattus norvegicus [11] = assay: Androgenic activity in young intact rat assessed as increase of levator ani bulbocavernosus muscle weight at 0.5 mg/kg, sc qd for 11 days; assay type: functional, organism-based; parameters: dose 0.5 mg/kg; conditions: Muscle tissue
Rattus norvegicus [12] = assay: Androgenic activity in young intact rat assessed as increase of prostate weight at 0.5 mg/kg, sc qd for 11 days; assay type: functional, organism-based; parameters: dose 0.5 mg/kg; conditions: Prostate gland
Cynomolgus monkey [13] = assay: Androgenic activity in cynomolgus monkey assessed as increase of body weight at 0.1 mg/kg, po qd for 28 days; assay type: functional, Macaca fascicularis
Outline: (§1)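 Monkeys in groups of 3, grouped from day -21 and weighed at each time point. Oral dosing at 0.01, 0.1 or 1 mg/kg for 28 days, then 21 days off-dose. Each animal's weight change over the pre-dose weeks served as baseline; baseline-subtracted change from day -1 to day 29 was tested statistically.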

Cynomolgus monkey [14] = assay: Androgenic activity in cynomolgus monkey assessed as increase of body weight at 1 mg/kg, po qd for 28 days; assay type: functional, organism-based; parameters: dose 1 mg/kg; conditions: Macaca fascicularis; outline: as §1
Cynomolgus monkey [15] = assay: Androgenic activity in cynomolgus monkey assessed as effect on lean tissue weight at up to 1 mg/kg, po qd for 28 days measured after 24 hrs of last post dose; assay type: functional, organism-based; parameters: dose 1 mg/kg; conditions: Macaca fascicularis
Outline: (§2)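 Monkeys, 3 per group, dosed orally at 0.01, 0.1 or 1 mg/kg for 28 days. DEXA scans on day -2 and day 29 gave fat and lean tissue mass. Mean change per group, with SD.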

Cynomolgus monkey [16] = assay: Androgenic activity in cynomolgus monkey assessed as effect on fat mass at up to 1 mg/kg, po qd for 28 days measured after 24 hrs of last post dose; assay type: functional, organism-based; parameters: dose 1 mg/kg; conditions: Macaca fascicularis; outline: as §2

Row | Compound | bioavailability [1] [%] | half-life [2] [h] | half-life [3] [h] | half-life [4] [h] | bioavailability [5] [%] | Ki (Androgen receptor) [nM] | IC50 (Progesterone receptor) [nM] | Activity (Rattus norvegicus [6]) | Activity (Rattus norvegicus [7]) | Activity (Rattus norvegicus [8]) | Activity (Rattus norvegicus [9]) | Activity (Rattus norvegicus [10]) | Activity (Rattus norvegicus [11]) | Activity (Rattus norvegicus [12]) | Activity (Cynomolgus monkey [13]) [%] | Activity (Cynomolgus monkey [14]) | Activity (Cynomolgus monkey [15]) | Activity (Cynomolgus monkey [16])
1 | Cc1c(N[C@@H](c2nnc(-c3ccccc3)o2)[C@H](C)O)ccc(C#N)c1Cl | < 5 | – | – | – | – | – | – | – | – | – | – | – | – | – | – | – | – | –
2 | Cc1c(N[C@@H](c2nnc(-c3ccc(C#N)cc3)o2)[C@H](C)O)ccc(C#N)c1Cl [RAD-140] | 27 | > 2 | > 2 | > 2 | 65 | 7 | 750 | inactive | Active | Active | Active | Active | Active | Active | 10 | Active | inactive | inactive
